This is a sample that favours compounds with a hit; in the whole collection about 1.8% have one here.
hK5 inh: inhibitors of human kallikrein 5; Q9Y337; recombinant hK5, fluorogenic AMC substrate cleavage; inhibition, % at 5 µM; 0.59% of 210,000 active; AID 873;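 active means inhibition of 40% or more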
Platelet DG rel: platelet dense granule release activity. 0.22% of 300,000 active. human platelet-rich plasma, SFLLRN dense granule ATP release, luminescence. AID 1663. inhibition, %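 (compounds screened at 7.5 µM in platelet-rich plasma)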;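 active means mean replicate score, as percent of positive control, at or above 50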
FXIIa inh: inhibitors of human coagulation factor XIIa. P00748. 0.3% of 220,000 active. purified FXIIa, Boc-QGR-AMC fluorogenic substrate, 2 h. inhibition, % at 5 µM; in the data active means inhibition above about 40%
thrombin 1536: inhibitors of human thrombin; P00734; inhibition, % at 5 µM; 0.26% of 220,000 active; alpha-thrombin, Boc-VPR-AMC fluorogenic substrate cleavage;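 active means inhibition at or above 40%; inactive means inhibition below 40%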
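Assay system: human alpha-thrombin enzyme. Reagent: Boc-VPR-AMC substrate, 15 µM final. Compound dosing: one concentration per compound, 5 µM, with 0.2% DMSO. Incubation: room-temperature reaction. Technique: AMC fluorescence, 355/460 nm. Measure: % inhibition relative to enzyme controls and enzyme-free blanks.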
FXIa inh 1536: blocks human coagulation factor XIa protease activity. AID 798. 0.14% of 220,000 active. inhibition, % at 5 µM. P03951. purified FXIa, Boc-Glu-Ala-Arg-AMC fluorogenic substrate;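 active means inhibition of at least 40%; inactive means inhibition below 40%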;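 further: fluorescence of freed AMC excited at 355 nm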
Wee1 stabilizer: inhibitors of human Wee1 degradation | HeLa Luc-Wee1K328M stability, luciferase luminescence; 100% = proteasome inhibitor MG132 effect | AID 1321 | reporter increase, % at 5 µM | P30291 | 1.2% of 220,000 active;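 active means activation above the mean of all tested compounds plus 3 SD, set per screening run, cut at about 8.8% in these data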;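 further: cells exposed to compound for 20 h before luminescence read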
Target sequence (P30291 whole entry K328M): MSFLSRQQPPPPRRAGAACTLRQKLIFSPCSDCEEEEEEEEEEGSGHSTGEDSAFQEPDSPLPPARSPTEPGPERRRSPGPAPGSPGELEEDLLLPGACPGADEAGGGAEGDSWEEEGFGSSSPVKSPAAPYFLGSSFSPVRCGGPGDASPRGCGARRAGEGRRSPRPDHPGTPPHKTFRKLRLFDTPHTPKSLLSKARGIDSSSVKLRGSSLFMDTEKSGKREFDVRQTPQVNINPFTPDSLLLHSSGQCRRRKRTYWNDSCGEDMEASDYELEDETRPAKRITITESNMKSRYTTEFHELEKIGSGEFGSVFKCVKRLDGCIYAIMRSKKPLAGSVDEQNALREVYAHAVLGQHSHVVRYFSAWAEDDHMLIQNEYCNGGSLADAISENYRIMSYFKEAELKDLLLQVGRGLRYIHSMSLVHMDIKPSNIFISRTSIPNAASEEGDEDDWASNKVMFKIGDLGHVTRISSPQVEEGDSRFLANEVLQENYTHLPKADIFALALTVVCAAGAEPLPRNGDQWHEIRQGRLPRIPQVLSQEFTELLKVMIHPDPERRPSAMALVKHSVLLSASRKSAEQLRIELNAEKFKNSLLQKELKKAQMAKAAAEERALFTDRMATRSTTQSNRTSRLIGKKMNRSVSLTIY
A number is an active result; - = inactive; . = not tested or not shown.

SMILES	hK5 inh	Platelet DG rel	FXIIa inh	thrombin 1536	FXIa inh 1536	Wee1 stabilizer
COc1cccc(NC(=O)Nc2ccccc2SC)c1	-	-	102	-	-	-
CCOc1ccc(NC(=O)c2ccccc2NC(=O)c2cccnc2)cc1	.	-	.	.	.	.
COC(=O)c1nc(NC(=O)C(C)(C)C)n[nH]1	-	-	-	55.7	-	-
O=C(N/N=C/c1cccc2nccnc12)c1ccncc1	-	-	-	-	-	9.8
c1ccc(CNc2ncnc3c2oc2ccccc23)nc1	-	-	-	-	-	10
CC(=O)OC[C@H]1O[C@H](CCO/N=C(\C)CCN2CCCc3nc(C)c(C)cc32)C=C[C@@H]1OC(C)=O	-	.	-	-	-	9.6
O=C(COc1cccc(Cl)c1)Nc1ccccc1N1CCCCC1	.	-	.	.	.	.
COc1ccc(C(C)C)cc1S(=O)(=O)Nc1ccncc1	-	-	-	46	-	-
COc1cc(C(=O)N2CCC(O)(c3ccccc3)CC2)cc(OC)c1OC	51	-	-	-	-	-
COc1cccc(-c2ccc(C#N)c(SCC(=O)NCCc3cccc(Cl)c3)n2)c1	-	-	-	-	-	-
O=C(CC1(O)C(=O)Nc2ccc(Br)cc21)c1ccc2c(c1)OCO2 (stereo not drawn)	-	-	-	50.4	-	-
NC(=O)/C(=C\c1ccccc1)NC(=O)c1ccc(NC(=O)c2ccccc2)cc1	-	-	-	-	-	-
CCC1(C)N(O)C(C)(C)C(c2ccc(F)cc2)=[N+]1[O-] (stereo not drawn)	-	-	-	-	-	-
CCOc1ccc(/C=N/NC(=O)c2[nH]ncc2Br)c(O)c1	-	84	-	-	-	-
CSc1nc(-c2ccccc2)nc(N)c1C(C)=O	44.5	-	-	-	-	-
CCN(CC)c1ccc(NC(=O)COc2ccccc2C#N)cc1S(=O)(=O)Nc1ccc(OC)cc1	-	-	-	-	-	-
COc1ccc(S(=O)(=O)N2CCCC2C(=O)NCc2cccs2)cc1 (stereo not drawn)	48	-	-	-	-	-
CCCCN1CC(O)=C(c2nc3ccccc3[nH]2)C1=N	-	-	-	-	-	-
O=C(CSc1nc2ccccc2n1Cc1ccccc1Cl)N/N=C/c1ccccc1C(=O)O	47	-	-	-	-	-
Cc1ccccc1NS(=O)(=O)c1cc2c3c(c1)CC(=O)N3CCC2	.	-	.	.	.	.
Nc1nncn1C(=O)CCc1ccccc1	-	-	-	56	-	-
COC(=O)C(C)Sc1nnc(Cc2cc(=O)[nH]c(=O)[nH]2)n1-c1ccc(Cl)cc1 (stereo not drawn)	-	-	43	-	-	-
CC1CCC2(CC1)NC(=S)N(c1ccccc1)N2 (stereo not drawn)	-	-	-	-	-	-
O=C(O)C1(c2ccccc2)CCC(Nc2ccccc2)C1 (stereo not drawn)	.	-	.	.	.	.
COc1ccc(CC(=O)Nc2nc3ccccc3[nH]2)cc1	-	-	-	-	-	-
SMILES	hK5 inh	Platelet DG rel	FXIIa inh	thrombin 1536	FXIa inh 1536	Wee1 stabilizer
CC(C)(C)c1ccc(Oc2ccc(NC(=O)CCCC(=O)O)cn2)cc1	-	-	47	-	-	-
COc1ccc(-n2c(O)c(C=Nc3ccccc3)c3ccccc3c2=O)cc1	-	-	-	40	-	-
COCCNc1nnc(SCC(=O)NNC(=O)c2ccccc2)s1	-	-	-	-	-	-
CC(C)CN(CCOc1cccc(N2C(=O)C3=C(CCCC3)C2=O)c1)CC(C)C	-	-	-	-	-	9.0
CCOc1ccc2nc(SC3CC(=O)N(c4ccc(C)cc4)C3=O)sc2c1 (stereo not drawn)	-	-	-	-	-	-
O=C(NCCN1CCOCC1)c1cc2cc(Cl)cc(Cl)c2oc1=O	.	.	.	.	.	-
N#Cc1ccc(/C=C\c2nccc3c2[nH]c2ccccc23)cc1	-	-	-	-	-	-
O=C1/C(=C/N(C(=O)c2ccco2)c2ccc(Br)cc2)Sc2ccccc21	-	-	-	-	-	-
CCCCOc1ccc(CN(CCO)CCO)cc1[N+](=O)[O-]	-	-	-	-	-	-
CCS(=O)(=O)N1Cc2ccccc2CC1C(=O)Nc1nnc(SCc2ccc(F)cc2)s1 (stereo not drawn)	-	-	-	-	-	9.1
Cn1c(-c2cnn(-c3ccccc3)c2N)n[nH]c1=S	-	61.0	-	-	-	-
Cc1occc1C(=O)NC(C)CCc1ccccc1 (stereo not drawn)	-	-	-	-	-	-
Cn1c(=N)n(CC(=O)c2cccs2)c2ccccc21	45	-	-	-	-	-
O=C(CSc1ncccn1)n1c2c(c3ccccc31)CCCC2	77	-	-	-	-	-

Source: PubChem
